Data reported in publication PMC12318036 (Nature Communications, 2025).

What was measured:
[1] = system: intracellular calcium of TPCs; test: Intravital GCaMP6 calcium imaging in TPCs treated with U46619; type: in vivo, mouse; settings: PC^lin-KO-GCaMP6 mice compared with PC^lin-GCaMP6 mice; n = 6
[2] = system: tumor vessels; test: Intravital imaging of RBC velocity and vessel diameter change post-U46619; type: in vivo, mouse; settings: n = 6
Method in brief: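 Tumor-bearing mice received FITC-dextran i.v. before imaging. The exposed tumor was viewed with a 4× objective. A rapid line scan (735 lines per second) bisected the central axis of the capillary lumen, so that moving RBCs appeared as oblique shadows. Blood velocity was derived as Δx/Δt.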

[3] = system: tumor vessels; test: Two-photon vasoconstriction assay of tumor vessels exposed to U46619; type: in vivo, mouse; settings: MC-38-luc-LM3 orthotopic tumor, two-photon microscopy, U46619 10 min; n = 6
[4] = system: L-type calcium channel in TPCs; test: Calcium imaging; type: cell-based, human; settings: H89 2HCl 10 μM; Fluo-4AM; n = 3
[5] = system: TPCs; test: Cell; type: cell-based, human; settings: forskolin, then H89 2HCl (10 μM), then (S)-(-)-Bay K8644 (10 μM); F-actin, p-MLC2^Ser15, collagen contraction; n = 3
Method in brief: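 A commercial collagen gel contraction kit was used. Harvested pericytes (5 × 10^6) were mixed 1:4 v/v with collagen solution and polymerised at 37 °C for 1 h. Medium was then added over each lattice and gels were incubated for 2 days. Gel size (contraction index) was measured at 48 h by image analysis.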

Row | Compound | response of intracellular Ca^2+ of TPCs to U46619 [1] | tumor blood velocity after exposure to U46619, PC^lin-KO mice ([2]; compared with before treatment) | vascular diameter after exposure to U46619, PC^lin-KO mice ([2]; compared with before treatment) | tumor blood velocity and vascular diameter before and post-treatment with U46619, PC^lin mice [2] | change of capillary diameter after U46619 treatment, PC^lin mice [3] | reduction of capillary diameter after U46619 treatment, PC^lin-KO mice [3] | calcium currents in TPCNM^NKX2-3+siPDE1C [4] | forskolin-increased calcium currents in TPCLM^siNKX2-3+PDE1C [4] | contraction of TPCLM^gNKX2-3+PDE1C [5]
1 | CCCCC[C@H](O)/C=C/[C@@H]1[C@@H](C/C=C\CCCC(=O)O)[C@H]2CO[C@@H]1C2 [U46619, 9,11-dideoxy-9α,11α-methanoepoxy prostaglandin F2α] | significantly increased | significantly decreased | significantly decreased | no significant difference | no obvious change | ~ 20% | – | – | –
2 | Cl.Cl.O=S(=O)(NCCNC/C=C/c1ccc(Br)cc1)c1cccc2cnccc12 [H89 2HCl] | – | – | – | – | – | – | reduced calcium currents | reversed | suppressed
